Experimental data published in ChEMBL document CHEMBL5058577, “EUbOPEN Chemogenomics Library 2 (Multiplex)” (2022).

Test system: HEK-293T
Assay: Multiplex assay against HEK293T
Format: toxicity, cell-based
Settings: human
Procedure, shortened: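 Per cents of healthy-nucleus cells form the tubulin, mitochondrial-mass and membrane-permeability phenotype values. Live cells were stained at seeding with Hoechst33342, BioTracker Green Microtubule Cytoskeleton Dye, MitoTracker Red and Annexin V Alexa Fluor 680. After compound addition they were imaged on a CQ1 microscope at 37°C and 5% CO2, and CellPathfinder machine-learning gating split them into Hoechst high-intensity objects or normal cells, normal cells into healthy, pyknosed or fragmented nuclei, and pyknosed cells into mitotic or apoptotic.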

[1] = 12 h, 1 µM, compound concentration 1 uM, replicate 1
[2] = 12 h, 1 µM, compound concentration 1 uM, replicate 2
[3] = 12 h, 10 µM, compound concentration 10 uM, replicate 1
[4] = 12 h, 10 µM, compound concentration 10 uM, replicate 2
[5] = 24 h, 1 µM, compound concentration 1 uM, replicate 1
[6] = 24 h, 1 µM, compound concentration 1 uM, replicate 2
[7] = 24 h, 10 µM, compound concentration 10 uM, replicate 1
[8] = 24 h, 10 µM, compound concentration 10 uM, replicate 2
[9] = 48 h, 1 µM, compound concentration 1 uM, replicate 1
[10] = 48 h, 1 µM, compound concentration 1 uM, replicate 2
[11] = 48 h, 10 µM, compound concentration 10 uM, replicate 1
[12] = 48 h, 10 µM, compound concentration 10 uM, replicate 2

Q: Which “Population Apoptotic (%)” value [1] does the source give for `O=C(NCCO)c1cccc(-c2cc(Nc3ccc(OC(F)(F)F)cc3)ncn2)c1` here?
A: Its value is 27%.

Q: What about the “Population Fragmented Nuclei (%)” value [1] of the same compound?
A: Its value is 7%.

Q: What about the “Population Healthy Nuclei (%)” value [1] of the same compound?
A: The value was 78%.

Q: What about the “Population Hoechst High Intensity Objects (%)” value [1] of the same compound?
A: Its value is 8%.

Q: And the “Population Membrane Permeable-Phenotype (%)” value [1]?
A: Its value is 0%.

Q: What about the “Population Mitochondria Different-Phenotype (%)” value [1] of the same compound?
A: Its value is 47%.

Q: What about the “Population Mitotic Cells (%)” value [1] of the same compound?
A: Its value is 72%.

Q: And the “Population Normal (%)” value [1]?
A: The value was 91%.

Q: What about the “Population Pyknosed Nuclei (%)” value [1] of the same compound?
A: Its value is 13%.

Q: And the “Population Tubulin-Different-Phenotype (%)” value [1]?
A: The value was 23%.

Q: And the “Total Cell Count” value [1]?
A: Its value is 409.

Q: What about the “Population Apoptotic (%)” value [2] of the same compound?
A: The value was 40%.

Q: What about the “Population Fragmented Nuclei (%)” value [2] of the same compound?
A: Its value is 4%.

Q: And the “Population Healthy Nuclei (%)” value [2]?
A: The value was 77%.

Q: What about the “Population Hoechst High Intensity Objects (%)” value [2] of the same compound?
A: Its value is 6%.

Q: And the “Population Mitochondria Different-Phenotype (%)” value [2]?
A: Its value is 60%.

Q: What about the “Population Mitotic Cells (%)” value [2] of the same compound?
A: The value was 59%.

Q: And the “Population Normal (%)” value [2]?
A: Its value is 93%.

Q: And the “Population Pyknosed Nuclei (%)” value [2]?
A: Its value is 17%.

Q: What about the “Population Tubulin-Different-Phenotype (%)” value [2] of the same compound?
A: Its value is 16%.

Q: And the “Total Cell Count” value [2]?
A: Its value is 262.

Q: And the “Population Apoptotic (%)” value [3]?
A: The value was 55%.

Q: What about the “Population Fragmented Nuclei (%)” value [3] of the same compound?
A: Its value is 6%.

Q: What about the “Population Healthy Nuclei (%)” value [3] of the same compound?
A: The value was 76%.

Q: And the “Population Hoechst High Intensity Objects (%)” value [3]?
A: Its value is 10%.

Q: What about the “Population Membrane Permeable-Phenotype (%)” value [3] of the same compound?
A: The value was 0%.

Q: What about the “Population Mitochondria Different-Phenotype (%)” value [3] of the same compound?
A: The value was 69%.

Q: And the “Population Mitotic Cells (%)” value [3]?
A: Its value is 44%.

Q: What about the “Population Normal (%)” value [3] of the same compound?
A: The value was 89%.

Q: And the “Population Pyknosed Nuclei (%)” value [3]?
A: The value was 17%.

Q: What about the “Population Tubulin-Different-Phenotype (%)” value [3] of the same compound?
A: The value was 49%.

Q: What about the “Total Cell Count” value [3] of the same compound?
A: Its value is 374.

Q: And the “Population Apoptotic (%)” value [4]?
A: The value was 63%.

Q: What about the “Population Fragmented Nuclei (%)” value [4] of the same compound?
A: The value was 5%.

Q: And the “Population Healthy Nuclei (%)” value [4]?
A: Its value is 73%.

Q: And the “Population Hoechst High Intensity Objects (%)” value [4]?
A: The value was 12%.

Q: And the “Population Mitochondria Different-Phenotype (%)” value [4]?
A: The value was 74%.

Q: What about the “Population Mitotic Cells (%)” value [4] of the same compound?
A: The value was 36%.

Q: And the “Population Normal (%)” value [4]?
A: Its value is 87%.

Q: What about the “Population Pyknosed Nuclei (%)” value [4] of the same compound?
A: The value was 21%.

Q: What about the “Population Tubulin-Different-Phenotype (%)” value [4] of the same compound?
A: Its value is 26%.

Q: What about the “Total Cell Count” value [4] of the same compound?
A: Its value is 325.

Q: What about the “Population Apoptotic (%)” value [5] of the same compound?
A: Its value is 26%.

Q: And the “Population Fragmented Nuclei (%)” value [5]?
A: The value was 11%.

Q: And the “Population Healthy Nuclei (%)” value [5]?
A: The value was 78%.

Q: What about the “Population Hoechst High Intensity Objects (%)” value [5] of the same compound?
A: The value was 4%.

Q: What about the “Population Membrane Permeable-Phenotype (%)” value [5] of the same compound?
A: The value was 0%.

Q: And the “Population Mitochondria Different-Phenotype (%)” value [5]?
A: Its value is 21%.

Q: And the “Population Mitotic Cells (%)” value [5]?
A: Its value is 73%.

Q: And the “Population Normal (%)” value [5]?
A: The value was 95%.

Q: What about the “Population Pyknosed Nuclei (%)” value [5] of the same compound?
A: The value was 10%.

Q: What about the “Population Tubulin-Different-Phenotype (%)” value [5] of the same compound?
A: Its value is 15%.

Q: What about the “Total Cell Count” value [5] of the same compound?
A: The value was 538.

Q: What about the “Population Apoptotic (%)” value [6] of the same compound?
A: Its value is 41%.

Q: What about the “Population Fragmented Nuclei (%)” value [6] of the same compound?
A: The value was 7%.

Q: What about the “Population Healthy Nuclei (%)” value [6] of the same compound?
A: Its value is 79%.

Q: What about the “Population Hoechst High Intensity Objects (%)” value [6] of the same compound?
A: The value was 6%.

Q: And the “Population Mitochondria Different-Phenotype (%)” value [6]?
A: Its value is 38%.

Q: What about the “Population Mitotic Cells (%)” value [6] of the same compound?
A: Its value is 58%.

Q: And the “Population Normal (%)” value [6]?
A: The value was 93%.

Q: And the “Population Pyknosed Nuclei (%)” value [6]?
A: The value was 13%.

Q: And the “Population Tubulin-Different-Phenotype (%)” value [6]?
A: Its value is 17%.

Q: And the “Total Cell Count” value [6]?
A: Its value is 331.

Q: What about the “Population Apoptotic (%)” value [7] of the same compound?
A: Its value is 39%.

Q: And the “Population Fragmented Nuclei (%)” value [7]?
A: Its value is 5%.

Q: And the “Population Healthy Nuclei (%)” value [7]?
A: The value was 80%.

Q: What about the “Population Hoechst High Intensity Objects (%)” value [7] of the same compound?
A: Its value is 7%.

Q: And the “Population Membrane Permeable-Phenotype (%)” value [7]?
A: The value was 0%.

Q: What about the “Population Mitochondria Different-Phenotype (%)” value [7] of the same compound?
A: The value was 61%.

Q: And the “Population Mitotic Cells (%)” value [7]?
A: Its value is 60%.

Q: And the “Population Normal (%)” value [7]?
A: The value was 92%.

Q: What about the “Population Pyknosed Nuclei (%)” value [7] of the same compound?
A: The value was 14%.

Q: And the “Population Tubulin-Different-Phenotype (%)” value [7]?
A: Its value is 38%.

Q: And the “Total Cell Count” value [7]?
A: The value was 447.

Q: What about the “Population Apoptotic (%)” value [8] of the same compound?
A: Its value is 50%.

Q: And the “Population Fragmented Nuclei (%)” value [8]?
A: Its value is 6%.

Q: What about the “Population Healthy Nuclei (%)” value [8] of the same compound?
A: The value was 77%.

Q: And the “Population Hoechst High Intensity Objects (%)” value [8]?
A: The value was 14%.

Q: And the “Population Mitochondria Different-Phenotype (%)” value [8]?
A: The value was 56%.

Q: And the “Population Mitotic Cells (%)” value [8]?
A: The value was 50%.

Q: What about the “Population Normal (%)” value [8] of the same compound?
A: The value was 85%.

Q: What about the “Population Pyknosed Nuclei (%)” value [8] of the same compound?
A: The value was 15%.

Q: And the “Population Tubulin-Different-Phenotype (%)” value [8]?
A: Its value is 22%.

Q: And the “Total Cell Count” value [8]?
A: Its value is 354.

Q: And the “Population Apoptotic (%)” value [9]?
A: Its value is 17%.

Q: What about the “Population Fragmented Nuclei (%)” value [9] of the same compound?
A: Its value is 12%.

Q: What about the “Population Healthy Nuclei (%)” value [9] of the same compound?
A: Its value is 80%.

Q: And the “Population Hoechst High Intensity Objects (%)” value [9]?
A: Its value is 3%.

Q: And the “Population Membrane Permeable-Phenotype (%)” value [9]?
A: The value was 2%.

Q: What about the “Population Mitochondria Different-Phenotype (%)” value [9] of the same compound?
A: The value was 17%.

Q: And the “Population Mitotic Cells (%)” value [9]?
A: Its value is 82%.

Q: What about the “Population Normal (%)” value [9] of the same compound?
A: Its value is 96%.

Q: And the “Population Pyknosed Nuclei (%)” value [9]?
A: The value was 7%.

Q: And the “Population Tubulin-Different-Phenotype (%)” value [9]?
A: The value was 13%.

Q: What about the “Total Cell Count” value [9] of the same compound?
A: The value was 897.

Q: And the “Population Apoptotic (%)” value [10]?
A: The value was 37%.

Q: And the “Population Fragmented Nuclei (%)” value [10]?
A: Its value is 9%.

Q: What about the “Population Healthy Nuclei (%)” value [10] of the same compound?
A: Its value is 79%.

Q: What about the “Population Hoechst High Intensity Objects (%)” value [10] of the same compound?
A: The value was 5%.

Q: And the “Population Membrane Permeable-Phenotype (%)” value [10]?
A: Its value is 0%.

Q: And the “Population Mitochondria Different-Phenotype (%)” value [10]?
A: Its value is 23%.

Q: What about the “Population Mitotic Cells (%)” value [10] of the same compound?
A: Its value is 62%.

Q: What about the “Population Normal (%)” value [10] of the same compound?
A: The value was 94%.

Q: And the “Population Pyknosed Nuclei (%)” value [10]?
A: Its value is 10%.

Q: What about the “Population Tubulin-Different-Phenotype (%)” value [10] of the same compound?
A: Its value is 9%.

Q: And the “Total Cell Count” value [10]?
A: The value was 476.

Q: What about the “Population Apoptotic (%)” value [11] of the same compound?
A: Its value is 41%.

Q: And the “Population Fragmented Nuclei (%)” value [11]?
A: Its value is 10%.

Q: And the “Population Healthy Nuclei (%)” value [11]?
A: The value was 79%.

Q: What about the “Population Hoechst High Intensity Objects (%)” value [11] of the same compound?
A: Its value is 8%.

Q: And the “Population Membrane Permeable-Phenotype (%)” value [11]?
A: Its value is 1%.

Q: And the “Population Mitochondria Different-Phenotype (%)” value [11]?
A: Its value is 36%.

Q: And the “Population Mitotic Cells (%)” value [11]?
A: Its value is 58%.

Q: And the “Population Normal (%)” value [11]?
A: The value was 91%.

Q: What about the “Population Pyknosed Nuclei (%)” value [11] of the same compound?
A: The value was 10%.

Q: What about the “Population Tubulin-Different-Phenotype (%)” value [11] of the same compound?
A: Its value is 18%.

Q: And the “Total Cell Count” value [11]?
A: The value was 595.

Q: What about the “Population Apoptotic (%)” value [12] of the same compound?
A: Its value is 58%.

Q: What about the “Population Fragmented Nuclei (%)” value [12] of the same compound?
A: Its value is 16%.

Q: And the “Population Healthy Nuclei (%)” value [12]?
A: The value was 72%.

Q: What about the “Population Hoechst High Intensity Objects (%)” value [12] of the same compound?
A: Its value is 17%.

Q: What about the “Population Membrane Permeable-Phenotype (%)” value [12] of the same compound?
A: The value was 0%.

Q: And the “Population Mitotic Cells (%)” value [12]?
A: Its value is 41%.

Q: And the “Population Normal (%)” value [12]?
A: The value was 82%.

Q: What about the “Population Pyknosed Nuclei (%)” value [12] of the same compound?
A: The value was 11%.

Q: And the “Population Tubulin-Different-Phenotype (%)” value [12]?
A: The value was 13%.

Q: And the “Total Cell Count” value [12]?
A: The value was 504.
